ChEMBL document CHEMBL1139204, “Synthesis and biological activity of 5-aza-ellipticine derivatives” (Bioorg Med Chem Lett, 2007)
The source made the active and inactive calls. The rule behind the calls is not given here.

Legend:
[1] = test system: HCT-116; experiment: Growth inhibition of human HCT116 cells by MTT assay; type: functional, cell-based
Outline: (§1)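 MTT cytotoxicity assay in human colon adenocarcinoma HCT116 cells and murine NIH 3T3 fibroblast cells treated with the novel 5-aza-ellipticine derivatives; toxicity read by MTT reduction.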

[2] = test system: NIH3T3; experiment: Growth inhibition of mouse NIH3T3 cells by MTT assay; type: cell-based; outline: as §1
[3] = species on record: Homo sapiens; experiment: Inhibition of topoisomerase 2-mediated kDNA de-catenation
Outline: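 Topoisomerase II decatenation of kinetoplast DNA (kDNA), run with a commercial kit following the manufacturer's recommended procedure. Decatenation depends on topo II double-strand break and re-ligation. A known topo II-active reference agent served as positive control.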

SMILES	IC50 [1] [nM]	IC50 [2] [nM]	Activity [3]
COc1ccc2[nH]c3c(c(C)c4c(NCCCN5CCN(CCCN)CC5)nccc4[n+]3C)c2c1	> 10000		
COc1ccc2[nH]c3c(c(C)c4c(O)nccc4[n+]3C)c2c1	200		
COc1ccc2[nH]c3nc4ccnc(NCCCNCCCN)c4c(C)c3c2c1		1000	
CC[n+]1c2ccnc(O)c2c(C)c2c3cc(OC)ccc3[nH]c21	3000		
COc1ccc2[nH]c3nc4ccnc(NCCCN(C)CCCN)c4c(C)c3c2c1	300	600	Active
COc1ccc2[nH]c3c(c(C)c4c(NCCCNCCCN)nccc4[n+]3C)c2c1	2000		
Cc1c2ccncc2c(C)c2c1[nH]c1ccccc12 [ELLIPTECINE]	300	3	Active
COc1ccc2[nH]c3nc4ccnc(Cl)c4c(C)c3c2c1	> 1000	> 1000	
CC[n+]1c2ccnc(NCCCNCCCN)c2c(C)c2c3cc(OC)ccc3[nH]c21	400		
CC[n+]1c2ccnc(NCCCNCCCNc3nccc4c3c(C)c3c5cc(OC)ccc5[nH]c3[n+]4CC)c2c(C)c2c3cc(OC)ccc3[nH]c21	300		
COc1ccc2[nH]c3c(C)c4ccnc(NCCCN(C)CCCN)c4c(C)c3c2c1	70	20	
